{
  "source": "ChEMBL document CHEMBL1629639",
  "about": "“Selectivity of TMC207 towards mycobacterial ATP synthase compared with that towards the eukaryotic homologue” (Antimicrob Agents Chemother, 2009)",
  "key": {"Mus musculus [1]": {"species": "Mus musculus", "assay": "Inhibition of ATP synthase in M18 mouse liver mitochondria assessed as effect on oxygen consumption at 175 uM", "how_it_was_run": "(§1)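 Mitochondria freshly isolated from M18 mouse liver or bovine heart. Oxygen was read by Clark electrode at 37°C in 20 mM Tris-HCl pH 7.3, 85 mM KCl, 5 mM KH2PO4, 2.3 mM MgCl2, 25 mM creatine and 25 mM phosphocreatine, with an ADP-regenerating system. Succinate energised the membrane; rotenone blocked complex I. Inhibition was taken as the fall in state III O2 rate. Oligomycin 0.6 μM served as control. Mean±SD of three independent experiments.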"}, "[2]": {"assay": "Inhibition of human ATP synthase mediated ATP production at 100 nM", "how_it_was_run": "(§2)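 OVCAR3 cells were grown in DMEM with 10% FBS and penicillin-streptomycin. Isolated mitochondria (250 μg/ml) and sonicated submitochondrial particles without outer membrane (150 μg/ml) were incubated 1 h at 25°C with compound and an ADP-regenerating system. ATP formed was quantified spectrophotometrically from glucose-6-phosphate oxidation with NADP+. Controls were DCCD 5 μM and oligomycin 1 μM.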"}, "Bos taurus [3]": {"species": "Bos taurus", "assay": "Inhibition of ATP synthase in bovine heart mitochondria assessed as effect on oxygen consumption at 175 uM", "how_it_was_run": "as §1"}, "OVCAR-3 [4]": {"system": "OVCAR-3", "assay": "Inhibition of ATP synthase mediated ATP production in human OVCAR3 cells at 1 uM", "type": "cell-based", "how_it_was_run": "as §2"}, "OVCAR-3 [5]": {"system": "OVCAR-3", "assay": "Inhibition of ATP synthase mediated ATP production in human OVCAR3 cells", "type": "cell-based", "how_it_was_run": "as §2"}, "[6]": {"target": "T1, Putative uncharacterized protein atpE (Mycolicibacterium smegmatis, UniProt Q5TIX5)", "T1 sequence (Q5TIX5 whole entry)": "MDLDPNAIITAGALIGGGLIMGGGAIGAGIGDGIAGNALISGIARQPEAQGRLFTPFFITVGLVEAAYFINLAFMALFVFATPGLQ", "assay": "Inhibition of Mycobacterium smegmatis MC2 155 ATP synthase subunit c-mediated ATP production at 100 nM", "how_it_was_run": "(§3)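 Inverted membrane vesicles from M. smegmatis mc²155 incubated with compound at 25°C for 1 h with an ADP-regenerating system. ATP formed was quantified spectrophotometrically by following glucose-6-phosphate oxidation with NADP+. Controls were DCCD (100 μM) and oligomycin (1 μM). IC50 taken from the concentration-response of ATP synthesis.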"}, "[7]": {"system": "Mycolicibacterium smegmatis", "assay": "Antimicrobial activity against Mycobacterium smegmatis", "type": "functional"}, "[8]": {"target": "T1, Putative uncharacterized protein atpE", "assay": "Inhibition of Mycobacterium smegmatis MC2 155 ATP synthase subunit c-mediated ATP production", "how_it_was_run": "as §3"}, "Mus musculus [9]": {"species": "Mus musculus", "assay": "Inhibition of ATP synthase in M18 mouse liver mitochondria assessed as inhibition of oxygen consumption", "how_it_was_run": "as §1"}, "OVCAR-3 [10]": {"system": "OVCAR-3", "assay": "Inhibition of ATP synthase mediated ATP production in human OVCAR3 cells at 200 uM", "type": "cell-based", "how_it_was_run": "as §2"}, "[11]": {"system": "Mycobacterium tuberculosis", "assay": "Antimicrobial activity against Mycobacterium tuberculosis", "type": "functional"}, "OVCAR-3 [12]": {"system": "OVCAR-3", "assay": "Inhibition of ATP synthase mediated ATP production in human OVCAR3 cells at 5 uM", "type": "cell-based", "how_it_was_run": "as §2"}, "Bos taurus [13]": {"species": "Bos taurus", "assay": "Inhibition of ATP synthase in bovine heart mitochondria assessed as inhibition of oxygen consumption", "conditions": "concentration not given here", "how_it_was_run": "as §1"}},
  "note": "Active and inactive are the calls of the source. No cut-off for these calls is given here.",
  "data": [
    {"smiles": "COc1nc2ccc(Br)cc2cc1[C@@H](c1ccccc1)[C@@](O)(CCN(C)C)c1cccc2ccccc12", "note": "[BEDAQUILINE]", "values": [
      {"measurement": "inhibition", "setting": "Mus musculus [1]", "result": "inactive"},
      {"measurement": "IC50", "setting": "[2]", "result": "> 200000", "unit": "nM"},
      {"measurement": "inhibition", "setting": "Bos taurus [3]", "result": "inactive"},
      {"measurement": "inhibition", "setting": "OVCAR-3 [4]", "result": "> 90", "unit": "%"},
      {"measurement": "inhibition", "setting": "OVCAR-3 [5]", "result": "inactive"},
      {"measurement": "IC50", "setting": "[6]", "result": 10, "unit": "nM"},
      {"measurement": "MIC", "setting": "[7]", "result": 0.015, "unit": "µM"},
      {"measurement": "IC50", "setting": "[8]", "result": 10, "unit": "nM"},
      {"measurement": "inhibition", "setting": "Mus musculus [9]", "result": "> 80", "unit": "%"},
      {"measurement": "inhibition", "setting": "OVCAR-3 [10]", "result": 35, "unit": "%"},
      {"measurement": "MIC", "setting": "[11]", "result": 0.03, "unit": "µM"},
      {"measurement": "inhibition", "setting": "OVCAR-3 [12]", "result": "> 90", "unit": "%"},
      {"measurement": "inhibition", "setting": "Bos taurus [13]", "result": "> 50", "unit": "%"}
    ]}
  ]
}
